According to publication PMC4624502 (Experimental eye research, 2015):

Columns and labels:
[1] = molecular target: T1, zIRBP (zebrafish IRBP, gene II product, full-length two-module) (Danio rerio, UniProt F1Q9N9); test: fluorescence titration, enhancement of retinol fluorescence; type: binding
T1 sequence (F1Q9N9 22-615): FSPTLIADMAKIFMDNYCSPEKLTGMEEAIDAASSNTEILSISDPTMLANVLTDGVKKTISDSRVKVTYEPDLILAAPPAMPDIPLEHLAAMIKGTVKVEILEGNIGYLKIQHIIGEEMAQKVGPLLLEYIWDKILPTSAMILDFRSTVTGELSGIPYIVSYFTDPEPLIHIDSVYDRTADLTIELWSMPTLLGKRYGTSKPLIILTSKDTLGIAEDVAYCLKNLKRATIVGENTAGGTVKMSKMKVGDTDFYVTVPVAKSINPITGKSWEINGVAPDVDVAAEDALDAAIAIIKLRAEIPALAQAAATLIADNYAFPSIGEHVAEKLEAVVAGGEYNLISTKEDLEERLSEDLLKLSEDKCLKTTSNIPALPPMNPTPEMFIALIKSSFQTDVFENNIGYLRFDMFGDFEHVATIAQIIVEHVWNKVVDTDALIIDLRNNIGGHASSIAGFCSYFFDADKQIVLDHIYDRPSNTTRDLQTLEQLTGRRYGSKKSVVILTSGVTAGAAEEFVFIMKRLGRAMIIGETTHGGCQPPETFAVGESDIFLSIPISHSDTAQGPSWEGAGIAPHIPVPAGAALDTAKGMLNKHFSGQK
Summary of the method: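 Full-length zIRBP was expressed in E. coli BL21(DE3), His-trap purified, TEV-cleaved, and anion-exchange polished (>98% pure). Retinol in ethanol was added in 0.5 µL aliquots at 1 min intervals to 1 µM protein or to buffer (final alcohol ≤2%). Fluorescence was read at ex 330/em 480 nm with oleic acid at 0.0–0.112 µM. Kd came from a nonlinear least-squares one-site Hill fit.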

[2] = molecular target: T2, zebrafish IRBP module 1 (z1) (Danio rerio, UniProt F1Q9N9); test: X-ray crystal structure, […] Å; type: binding; details: oleic acid in hydrophobic pocket of domain A; pH 7.5, PEG 8000
T2 sequence (F1Q9N9 22-330): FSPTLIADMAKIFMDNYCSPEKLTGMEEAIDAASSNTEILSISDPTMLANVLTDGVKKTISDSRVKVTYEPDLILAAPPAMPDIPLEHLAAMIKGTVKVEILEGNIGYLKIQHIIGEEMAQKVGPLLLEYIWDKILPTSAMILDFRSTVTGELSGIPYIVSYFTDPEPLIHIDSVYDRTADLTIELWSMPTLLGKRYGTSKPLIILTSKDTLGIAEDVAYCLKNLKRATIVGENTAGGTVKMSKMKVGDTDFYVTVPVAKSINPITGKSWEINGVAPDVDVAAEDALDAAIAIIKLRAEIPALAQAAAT

SMILES	Kd [1]	X-ray crystal structure, 1.90 Å [2]
CC1=C(/C=C/C(C)=C/C=C/C(C)=C/CO)C(C)(C)CCC1 [all-trans retinol]	910 ± 50 nM	–
CCCCCCCC/C=C\CCCCCCCC(=O)O [oleic acid]	–	electron density for an extended oleic acid molecule in domain A
